Assay outcomes: PubChem, several laboratories
An excerpt weighted towards active compounds, which were near 4.2% of everything screened.
Cl transport mod: modulates chloride dependent transport by human KCC2. Q9H2X9. KCC2 cells, thallium flux FluoZin-2 fluorescence. B-score of Tl+ flux slope (higher = more flux/activation; lower = inhibition) at 10 µM. 190,000 compounds, 2.2% hits. AID 1456;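 active = thallium flux slope and its plate-corrected score both differing from the plate sample mean at a set confidence after two filtering rounds, in either direction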;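 also: slope of fluorescence scaled to starting intensity during 10 to 20 s after thallium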
WT yeast gro inh: growth inhibition of WT yeast, mitochondrial fusion screen. inhibition, % at 10 µM. 190,000 compounds, 2.1% hits. mitochondrial fusion phenotypic screen, WT strain. AID 1362; in the data active = inhibition above about 58%; tested in S. cerevisiae
Rad51 HR inh: blocks human Rad51 in homologous recombination; Q06609; hRad51 DNA strand exchange, fluorescence dequenching; inhibition, % at 10 µM; 200,000 compounds, 0.085% hits;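 active = inhibition above 40% at the single screening dose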;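 also: 0% = DMSO control wells and 100% = blanks with heterologous ssDNA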
Target sequence (Q06609 whole entry, looked up): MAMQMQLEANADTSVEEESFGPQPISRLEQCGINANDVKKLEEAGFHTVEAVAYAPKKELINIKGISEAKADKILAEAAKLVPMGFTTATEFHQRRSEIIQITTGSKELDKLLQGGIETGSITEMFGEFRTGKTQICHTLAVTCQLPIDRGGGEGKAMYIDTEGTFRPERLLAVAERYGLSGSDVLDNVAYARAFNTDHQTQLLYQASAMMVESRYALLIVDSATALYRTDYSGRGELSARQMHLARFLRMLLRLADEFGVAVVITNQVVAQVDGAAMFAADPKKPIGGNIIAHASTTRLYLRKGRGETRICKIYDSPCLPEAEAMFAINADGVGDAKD
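System: hRad51 filaments on single-stranded DNA; reagent: Fluorescein- and BHQ1-tagged 47-mer duplex; compound dosing: one concentration, 10 µM final; timing: filaments 15 min 37 °C, then compound 30 min; measured by: fluorescein emission 520 nm, excitation 485 nm; benchmarks: per-plate controls and blanks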
Ins promoter up: MIN6 insulin promoter up-regulation; z-score at 5 µM; MIN6 insulin promoter-GFP reporter, high-content imaging; hits give high values; 190,000 compounds, 0.3% hits; AID 1625;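 active = z-score above 3 at 5 µM with at least 500 cells counted in the well; inconclusive = wells under 500 cells, flagged as cytotoxic or low count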
Autophagy HCS: autophagy modulation, high-content screen. MEF GFP-LC3 puncta imaging; test concentration mostly 10 µM. calls only at 10 µM (by protocol). 190,000 compounds, 0.98% hits. AID 463193;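 active = percentage of spot-positive cells more than 3 SD above its plate mean, without a fluorescence outlier flag or 80% toxicity; inconclusive = no clear call, values can overlap the other calls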;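 also: spot-positive cell cutoff set from DMSO-treated cells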
SKKanGAS inh: inhibitors of SKKanGAS S. pyogenes growth in kanamycin (SK-promoter or general growth effect) | BacTiter-Glo, 6 h | 300,000 compounds, 1.3% hits | inhibition, % at 7.5 µM;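 active = mean replicate score, as percent of positive control median, at least 50; inconclusive = mean below 50 but one replicate at or above 50; inactive = mean and every replicate below 50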;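 also: strain carries kanamycin resistance gene driven by streptokinase promoter and grows in 40 µg/ml kanamycin; loss of luminescence reflects streptokinase promoter inhibition or plain growth inhibition; 0% = median of DMSO wells and 100% = positive control at its reference dose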
The depositor's hits bear a star; i = inactive; ? = inconclusive; / = no result shown; + = active, no number.

SMILES | Cl transport mod | WT yeast gro inh | Rad51 HR inh | Ins promoter up | Autophagy HCS | SKKanGAS inh
COc1cccc(-c2nc(NC3CCCC3)c3ccccc3n2)c1O | / | / | / | / | / | 55*
COc1ccccc1N1CCN(c2nc(C)nc3c2oc2ccccc23)CC1 | / | 75* | -1 | 0.7 | i | ?
COc1cc(CN2CCN(c3cc(C)ccc3C)CC2)cc([N+](=O)[O-])c1O | -0.39 | / | 6 | / | i | 2
CC(=O)N1N=C(c2cccc([N+](=O)[O-])c2)OC1c1cccc(Br)c1 (centres undefined) | / | 66* | / | 0.14 | i | 8
O=C(N/N=C/c1ccc([N+](=O)[O-])o1)c1cn(-c2ccccc2)nc1-c1ccccc1 | -0.018 | -1 | / | -0.61 | i | 22
COc1ccc(NC2CCCN(C(=O)C3=NN(C)C(=O)CC3)C2)cc1OC (centres undefined) | / | / | / | / | / | 0
CC(NC(=O)C1CCC(CNc2c(N3CCCCC3)c(=O)c2=O)CC1)c1ccccc1 (centres undefined) | 1.8 | / | / | 0.48 | / | -3
CCC(=O)N1N=C(c2c(O)n(C)c(=O)n(C)c2=O)CC1c1ccccc1 (centres undefined) | 0.11 | / | / | 0.04 | / | 75*
CC(C)c1ccc(S(=O)(=O)N(C)C2(C)CCS(=O)(=O)C2)cc1 (centres undefined) | / | / | / | / | / | -9
COc1cccc(CN2CCCC(C(=O)N3CCCCC3)C2)c1 (centres undefined) | / | / | / | / | / | -3
CSc1nc(-c2ccccc2)[nH]c(=S)c1C(C)=O | 21* | 0 | 0 | 1.1 | i | 7
CC1(C)Cc2cccc(OCC(=O)Nc3ccccc3F)c2O1 | / | / | / | / | / | 27
COc1ccccc1C(NC(C)=O)c1cc(Cl)c2cccnc2c1O (centres undefined) | / | / | / | / | / | 100*
O=C(CC1SC(=Nc2ccccc2)N(CCc2c[nH]c3ccccc23)C1=O)Nc1ccccc1F (centres undefined) | -0.051 | 39 | -3 | -0.31 | i | 86*
CC(C)Cn1c(N)c(C(=O)COC(=O)/C=C/c2ccccc2)c(=O)n(C)c1=O | / | / | / | / | / | -2
Cc1cnc(NC(=O)CN2CCN(c3ccccn3)CC2)s1 | -0.35 | -2 | / | 3.1* | i | 8
Clc1ccc(Cn2cccn2)cn1 | 1.1 | 7 | / | 0.38 | i | 0
O=C(Nc1ccc(Cl)cc1)c1csc(Cc2ccccc2)n1 | -0.93 | 74* | 7 | 0.13 | i | -13
Nn1c(SCC(=O)Nc2ccc3c(c2)OCO3)nnc1-c1ccncc1 | 1.2 | 88* | / | -0.73 | i | 7
O=C(NC1CCCCC1)C(c1ccncc1)N(Cc1ccccc1)C(=O)c1ccc(-c2ccccc2)[nH]1 (centres undefined) | -1.9 | 27 | / | -0.59 | i | 28
Cc1ccc(NC(=O)Nc2cccc([N+](=O)[O-])c2)cc1F | 0.29 | 38 | 4 | -0.68 | i | 6
N#C/C(=C\Nc1ccc2cn[nH]c2c1)c1nc(-c2ccccc2)cs1 | 0.04 | 0 | -56 | -1.9 | i | -3
COc1ccc2nc(N/C(N)=N/C(=S)Nc3c(C)cccc3C)nc(C)c2c1 | -0.53 | 57 | -8 | -0.21 | + | 51*
Fc1ccccc1NC(=S)Nc1ccc(CN2CCOCC2)cc1 | 0.14 | 5 | / | 1.1 | i | -5
CC1(C2CC(C(F)(F)F)n3nc(C(=O)O)cc3N2)CC1 (centres undefined) | -0.17 | -14 | -2 | 0.57 | i | 4
SMILES | Cl transport mod | WT yeast gro inh | Rad51 HR inh | Ins promoter up | Autophagy HCS | SKKanGAS inh
COc1ccc(-c2nc3ccccc3[nH]2)cc1 | 0.068 | 71 | -9 | -0.06 | i | 26
CCC(Sc1nnnn1-c1ccccc1)C(=O)NC(C)c1ccccc1 (centres undefined) | / | 13 | 4 | / | i | -6
CCOc1cc(Br)cc(/C=N/NC(=O)c2cccnc2)c1O | / | / | / | / | / | 55*
CC(=O)N1c2ccccc2C(C)(c2ccccc2)CC1(C)C (centres undefined) | -0.63 | 32 | -9 | 0.16 | i | 7
Cn1c(NCCCO)nc2c(c1=O)C1(CCCCC1)Cc1ccccc1-2 | -0.11 | 60* | 20 | 0.53 | i | /
CCOC(=O)c1ccccc1NC(=O)N[C@@H](C)C(=O)OC | -3.4* | -27 | 1 | / | i | 4
COc1cc2c3nnc(-c4ccc(F)cc4)c-3cn(Cc3ccc(F)cc3)c2cc1OC | / | 4 | 5 | / | + | 2
COc1ccc(NC(=S)NC(=O)c2ccccc2Cl)cc1 | 21* | -4 | -56 | 0.15 | i | 13
N#Cc1c2c(c(-c3ccccc3Cl)[nH]c1=S)CCCC2 | 40* | 6 | -35 | -1.5 | i | /
CCOC(=O)C(=NC(C)CC)NNc1cccc(C(F)(F)F)c1 (centres undefined) | / | 51 | 20 | -0.32 | i | 0
Cc1c(NCc2cc(Cl)cc(Cl)c2O)c(=O)n(-c2ccccc2)n1C | 0.22 | 20 | 0 | 0.19 | i | 85*
Cc1cccc(NC(=O)C2SC(=Nc3c(C)cccc3C)C(C(=O)N3CCOCC3)=C2N)c1 (centres undefined) | 2.1 | 9 | -2 | -0.53 | i | 94*
COc1ccccc1OCC(=O)NNC(=S)NC(=O)c1ccco1 | 1 | -2 | 11 | 0.42 | i | 60*
O=Nc1ccc(NOC(=O)c2ccccc2)cc1 | 1.1 | 6 | 9 | 0.32 | i | -11
CCC1(C)Cc2ccccc2-c2nc(-c3ccccc3)oc(=O)c21 (centres undefined) | / | 42 | 5 | -0.61 | i | 54*
O=C(CN1C(=O)COc2ccccc21)N(Cc1cccnc1)Cc1cccc(F)c1 | -0.69 | 77* | -7 | -0.9 | i | -5
CN1CCN(C(=O)c2ccc3c(c2)N(Cc2ccc(F)cc2)C(=O)c2ccccc2S3=O)CC1 (centres undefined) | / | / | / | / | / | 0
COCCN(CCOC)Cc1cc(=O)oc2cc3c(cc12)CCC3 | 0.53 | -4 | -4 | 3.1* | i | -4
COc1ccc(S(=O)(=O)N2c3ccccc3OCC2C(C)(C)C)cc1 (centres undefined) | -0.0087 | 77* | -2 | -0.37 | i | 32
CCCNC(=S)Nc1ccc2nc(-c3ccccn3)c(-c3ccccn3)nc2c1 | 0.45 | 72* | / | -0.02 | i | -1
C=C(C)COc1ccc(-c2nc(N)nc(C)c2-c2ccc(OC)cc2)c(O)c1 | 0.76 | -6 | / | -0.72 | i | -19
CCOC(=O)CN1C(=O)S/C(=C/C=C/c2ccc(N(C)C)cc2)C1=O | 0.047 | 12 | / | 0.5 | i | -3
CCc1ccc(OCC(=O)NNC(=O)c2ccc(NC(=O)C3CC3)cc2)cc1 | / | / | / | / | / | -2
CCC(C)(C)n1nnnc1C(c1cc2cc(C)cc(C)c2[nH]c1=O)N1CCN(Cc2ccc3c(c2)OCO3)CC1 (centres undefined) | / | -1 | / | / | + | -1
FC(F)(F)c1ccc(N2CCN(c3cc(-c4ccccc4)nc4ncnn34)CC2)nc1 | / | 64* | 0 | -1 | i | 23
CC1CCN(C(=O)COc2ccc(S(=O)(=O)N3CCOCC3)cc2)CC1 | / | / | / | / | / | -12
